Experiments:
Trypanosoma cruzi = experiment: Inhibition of Trypanosoma cruzi Tulahuen in BALB/c mouse blood; type: functional
How it was run: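 Trypomastigote lysis assay: mouse blood (from infected BALB/c, cardiac puncture) holding 5 × 10^4 bloodstream trypomastigotes per well, compound added from 10 mM DMSO stock diluted in BHI; DMSO controls (final 1/1000). 24 h at 4 °C, then microscopic counting at 400×. Triplicates, experiments repeated 3–4 times; lysis relative to control; LC50 = minimal concentration lysing 50%.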

[1] = Cytotoxicity against HeLa cells after 72 hrs; type: cell-based; conditions: human
How it was run: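 HeLa cells grown in RPMI 1640 with 10% heat-inactivated FBS and gentamicin, then harvested in log phase by trypsinization. About 10 000 cells/well were preincubated 48 h before compound addition (10 mM DMSO stock diluted 1:200 in medium). Cells were exposed 72 h at 37 °C, 5% CO2, fixed with glutaraldehyde and stained with methylene blue. Stain was eluted with HCl and OD read at 660 nm to give CC50.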

[2] = Inhibition of Saccharomyces cerevisiae FTase
Vero [3] = experiment: Effect on Vero cell morphology at 100 uM; type: functional, cell-based; conditions: Chlorocebus sabaeus
How it was run: (§1)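 Vero cells cultured in RPMI 1640 with 5% heat-inactivated FBS. 10^4 cells/well were incubated with compound at 37 °C, 5% CO2, in triplicate per concentration. DMSO was the diluent at a final 1/1000, and DMSO-only wells served as control. Toxicity was judged by cell morphology and confluent growth.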

Vero [4] = experiment: Cytotoxicity against Vero cells at 100 uM; type: cell-based; conditions: chlorocebus sabaeus; how it was run: as §1
Mus musculus [5] = experiment: Survival of BALB/c mouse infected with Trypanosoma cruzi trypomastigotes at 7 mg/kg/day relative to control; type: functional
How it was run: (§2)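 Male BALB/c mice, 60 days old, infected intraperitoneally with 500 bloodstream trypomastigotes (groups of five; untreated infected controls, six). Oral dosing (25 µL) from 30 min post-infection, five times weekly, 39 doses total (21 at 3.2 mg/kg/day). Control mice got physiological solution. Parasitemia checked by tail-blood microscopy twice weekly. Survival recorded to day 115 pi.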

Mus musculus [6] = experiment: Survival of BALB/c mouse infected with Trypanosoma cruzi trypomastigotes at 3.2 mg/kg/day relative to control; type: functional; how it was run: as §2
Mus musculus [7] = experiment: Survival of BALB/c mouse infected with Trypanosoma cruzi trypomastigotes at 6.4 mg/kg/day relative to control; type: functional; how it was run: as §2

| Compound | LC50 (Trypanosoma cruzi) [µM] | CC50 at 72 h [1] [µM] | IC50 [2] [µM] | further results |
| --- | --- | --- | --- | --- |
| N[C@H](Cc1ccc(Cl)cc1)C(=O)Nc1ccc(NC(=O)/C=C/c2ccc(-c3ccc([N+](=O)[O-])cc3)o2)cc1C(=O)c1ccccc1 | > 10 | > 74.5 | 0.07 |  |
| CC(C)C[C@@H](N)C(=O)Nc1ccc(NC(=O)/C=C/c2ccc(-c3ccc([N+](=O)[O-])cc3)o2)cc1C(=O)c1ccccc1 | 0.1 | 47.8 | 0.5 |  |
| O=C(/C=C/c1ccc(-c2ccc([N+](=O)[O-])cc2)o1)Nc1ccc(NC(=O)C(c2ccccc2)N2CCN(c3ccccc3)CC2)c(C(=O)c2ccccc2)c1 (configuration not stated) | > 50 |  | 0.3 |  |
| N[C@@H](C(=O)Nc1ccc(NC(=O)/C=C/c2ccc(-c3ccc([N+](=O)[O-])cc3)o2)cc1C(=O)c1ccccc1)c1ccccc1 | > 50 | > 80 | 0.008 |  |
| N[C@H](C(=O)Nc1ccc(NC(=O)/C=C/c2ccc(-c3ccc([N+](=O)[O-])cc3)o2)cc1C(=O)c1ccccc1)c1ccccc1 | > 50 | > 80 | 0.046 |  |
| N[C@@H](Cc1c[nH]c2ccccc12)C(=O)Nc1ccc(NC(=O)/C=C/c2ccc(-c3ccc([N+](=O)[O-])cc3)o2)cc1C(=O)c1ccccc1 | 10 |  | 0.58 |  |
| O=C(/C=C/c1ccc(-c2ccc([N+](=O)[O-])cc2)o1)Nc1ccc(NC(=O)C(c2ccccc2)N2CCN(C3CCCCC3)CC2)c(C(=O)c2ccccc2)c1 (configuration not stated) | 1 | 42 | 0.34 |  |
| N[C@@H](Cc1ccccc1)C(=O)Nc1ccc(NC(=O)/C=C/c2ccc(-c3ccc([N+](=O)[O-])cc3)o2)cc1C(=O)c1ccccc1 | > 10 | > 79 | 0.003 |  |
| O=C(/C=C/c1ccc(-c2ccc([N+](=O)[O-])cc2)o1)Nc1ccc(NC(=O)C(c2ccccc2)N2CCN(Cc3ccccc3)CC2)c(C(=O)c2ccccc2)c1 (configuration not stated) | 50 |  | 0.66 |  |
| CCc1ccc(-c2ccc(/C=C/C(=O)Nc3ccc(NC(=O)Cc4ccc(C)cc4)c(C(=O)c4ccccc4)c3)o2)cc1 | 50 |  | 0.09 |  |
| CSCC[C@@H](N)C(=O)Nc1ccc(NC(=O)/C=C/c2ccc(-c3ccc([N+](=O)[O-])cc3)o2)cc1C(=O)c1ccccc1 | > 10 | > 81 | 0.5 |  |
| O=C(/C=C/c1ccc(-c2ccc([N+](=O)[O-])cc2)o1)Nc1ccc(NC(=O)Cc2ccc(C(F)(F)F)cc2)c(C(=O)c2ccccc2)c1 | 50 | > 57 | 0.026 |  |
| CN1CCN(C(C(=O)Nc2ccc(NC(=O)/C=C/c3ccc(-c4ccc([N+](=O)[O-])cc4)o3)cc2C(=O)c2ccccc2)c2ccc(Cl)cc2)CC1 (configuration not stated) | 10 | 38.6 | 0.125 |  |
| O=C(/C=C/c1ccc(-c2ccc([N+](=O)[O-])cc2)o1)Nc1ccc(NC(=O)C(c2ccccc2)N2CCOCC2)c(C(=O)c2ccccc2)c1 (configuration not stated) | 50 | > 76 | 0.66 |  |
| CC(C)(C)OC(=O)NC(Cc1ccc(C(F)(F)F)cc1)C(=O)Nc1ccc(NC(=O)/C=C/c2ccc(-c3ccc([N+](=O)[O-])cc3)o2)cc1C(=O)c1ccccc1 (configuration not stated) | > 50 |  | 0.285 |  |
| CC(C)(C)OC(=O)NC(C(=O)Nc1ccc(NC(=O)/C=C/c2ccc(-c3ccc([N+](=O)[O-])cc3)o2)cc1C(=O)c1ccccc1)c1ccc(C(F)(F)F)cc1 (configuration not stated) | 50 |  | 0.008 |  |
| Cc1ccc(CC(=O)Nc2ccc(NC(=O)/C=C/c3ccc(-c4ccc(S(C)(=O)=O)cc4)o3)cc2C(=O)c2ccccc2)cc1 | 50 |  | 0.03 |  |

| Compound | LC50 (Trypanosoma cruzi) [µM] | CC50 at 72 h [1] [µM] | IC50 [2] [µM] | further results |
| --- | --- | --- | --- | --- |
| NC(C(=O)Nc1ccc(NC(=O)/C=C/c2ccc(-c3ccc([N+](=O)[O-])cc3)o2)cc1C(=O)c1ccccc1)c1ccc(C(F)(F)F)cc1 (configuration not stated) | 10 |  | 0.017 |  |
| CCCN1CCN(C(C(=O)Nc2ccc(NC(=O)/C=C/c3ccc(-c4ccc([N+](=O)[O-])cc4)o3)cc2C(=O)c2ccccc2)c2ccccc2)CC1 (configuration not stated) | 0.01 | 68 | 0.125 | Activity (Vero [3]): Non-toxic; Activity (Vero [4]): Non-toxic; survival at 7 mg/kg/day (Mus musculus [5]): 60% |
| CN1CCN(C(C(=O)Nc2ccc(NC(=O)/C=C/c3ccc(-c4ccc([N+](=O)[O-])cc4)o3)cc2C(=O)c2ccccc2)c2ccccc2)CC1 (configuration not stated) | 10 | 37 | 0.01 |  |
| Cc1ccc(CC(=O)Nc2ccc(NC(=O)/C=C/c3ccc(-c4ccc([N+](=O)[O-])cc4)o3)cc2C(=O)c2ccccc2)cc1 | > 100 | > 85 | 0.035 |  |
| CC[C@H](C)[C@H](N)C(=O)Nc1ccc(NC(=O)/C=C/c2ccc(-c3ccc([N+](=O)[O-])cc3)o2)cc1C(=O)c1ccccc1 | 0.1 | > 83 | 0.15 |  |
| O=C(/C=C/c1ccc(-c2ccc([N+](=O)[O-])cc2)o1)Nc1ccc(NC(=O)C(c2ccccc2)N2CCCCC2)c(C(=O)c2ccccc2)c1 (configuration not stated) | 50 |  | 0.455 |  |
| CCN1CCN(C(C(=O)Nc2ccc(NC(=O)/C=C/c3ccc(-c4ccc([N+](=O)[O-])cc4)o3)cc2C(=O)c2ccccc2)c2ccccc2)CC1 (configuration not stated) | > 50 |  | > 10 |  |
| NC(C(=O)Nc1ccc(NC(=O)/C=C/c2ccc(-c3ccc([N+](=O)[O-])cc3)o2)cc1C(=O)c1ccccc1)c1ccc(F)cc1 (configuration not stated) | 50 | > 78 | 0.025 |  |
| NC(Cc1ccc(C(F)(F)F)cc1)C(=O)Nc1ccc(NC(=O)/C=C/c2ccc(-c3ccc([N+](=O)[O-])cc3)o2)cc1C(=O)c1ccccc1 (configuration not stated) | 50 |  | 0.095 |  |
| O=C1CCN(C(C(=O)Nc2ccc(NC(=O)/C=C/c3ccc(-c4ccc([N+](=O)[O-])cc4)o3)cc2C(=O)c2ccccc2)c2ccccc2)CC1 (configuration not stated) | 1 |  |  |  |
| N[C@H](Cc1ccccc1)C(=O)Nc1ccc(NC(=O)/C=C/c2ccc(-c3ccc([N+](=O)[O-])cc3)o2)cc1C(=O)c1ccccc1 | 0.001 | > 78 | 0.116 | survival at 3.2 mg/kg/day (Mus musculus [6]): 0%; survival at 6.4 mg/kg/day (Mus musculus [7]): 80%; Activity (Vero [3]): Non-toxic; Activity (Vero [4]): Non-toxic |
| CSCC[C@H](N)C(=O)Nc1ccc(NC(=O)/C=C/c2ccc(-c3ccc([N+](=O)[O-])cc3)o2)cc1C(=O)c1ccccc1 | > 10 | > 81 | 1.77 |  |
| CC(C)C[C@H](N)C(=O)Nc1ccc(NC(=O)/C=C/c2ccc(-c3ccc([N+](=O)[O-])cc3)o2)cc1C(=O)c1ccccc1 | 1 | > 83 | 0.36 |  |
| O=C(/C=C/c1ccc(-c2ccc([N+](=O)[O-])cc2)o1)Nc1ccc(NC(=O)C(c2ccccc2)N2CCN(CCO)CC2)c(C(=O)c2ccccc2)c1 (configuration not stated) | 10 | 71 | 0.43 |  |
| N[C@@H](Cc1ccc(Cl)cc1)C(=O)Nc1ccc(NC(=O)/C=C/c2ccc(-c3ccc([N+](=O)[O-])cc3)o2)cc1C(=O)c1ccccc1 | 1 | > 74.5 | 0.06 |  |
| CC(C)NC(=O)CN1CCN(C(C(=O)Nc2ccc(NC(=O)/C=C/c3ccc(-c4ccc([N+](=O)[O-])cc4)o3)cc2C(=O)c2ccccc2)c2ccccc2)CC1 (configuration not stated) | > 50 |  | 0.34 |  |
